From ChEMBL document CHEMBL1124558, “Differential effects of a series of hydroxamic acid derivatives on 5-lipoxygenase and cyclooxygenase from neutrophils and 12-lipoxygenase from platelets and their in vivo effects on inflammation and anaphylaxis” (J Med Chem, 1989)

Columns and labels:
[1] = biological target: T1, Cyclooxygenase (Rattus norvegicus) (UniProt P35355+Q63921); experiment: In vitro inhibitory activity against rat polymorphonuclear leukocyte Prostaglandin G/H synthase at 30 uM; assay type: protein assay
How it was run: (§1)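 Homogenate of glycogen-elicited rat peritoneal PMNs in 0.1 M Tris-HCl pH 8.2 with 10 μM NDGA, preincubated 5 min at 37 °C with compound (≤0.1% DMSO). [14C]arachidonic acid (8 μM) added with 4 mM glutathione and epinephrine; 10 min reaction. TxB2 and PGF2α separated by TLC and counted.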

[2] = biological target: T2, Arachidonate 12-lipoxygenase (Rattus norvegicus) (UniProt Q02759); experiment: In vitro inhibitory activity against rat platelet 12-lipoxygenase at 10 uM
T2 sequence (whole entry): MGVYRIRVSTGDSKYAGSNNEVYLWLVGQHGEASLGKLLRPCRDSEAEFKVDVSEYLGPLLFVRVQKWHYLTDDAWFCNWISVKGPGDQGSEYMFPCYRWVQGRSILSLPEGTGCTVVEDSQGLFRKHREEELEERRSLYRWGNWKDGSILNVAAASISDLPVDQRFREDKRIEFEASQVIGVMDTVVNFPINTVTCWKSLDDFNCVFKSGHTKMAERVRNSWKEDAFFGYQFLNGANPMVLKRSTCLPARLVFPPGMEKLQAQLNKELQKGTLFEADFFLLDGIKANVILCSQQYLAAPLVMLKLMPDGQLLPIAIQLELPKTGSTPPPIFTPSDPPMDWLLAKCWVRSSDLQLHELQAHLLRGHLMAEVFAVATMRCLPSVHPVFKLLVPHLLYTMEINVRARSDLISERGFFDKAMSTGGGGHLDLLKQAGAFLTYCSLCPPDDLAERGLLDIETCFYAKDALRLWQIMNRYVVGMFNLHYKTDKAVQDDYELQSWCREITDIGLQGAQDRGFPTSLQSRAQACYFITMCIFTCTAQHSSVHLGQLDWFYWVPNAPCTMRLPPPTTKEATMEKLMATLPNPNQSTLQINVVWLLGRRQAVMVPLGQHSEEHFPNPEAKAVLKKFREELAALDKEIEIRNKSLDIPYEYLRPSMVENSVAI
How it was run: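 Cell-free cytosolic 12-lipoxygenase from Sprague-Dawley rat platelets (0.4 mg/mL), preincubated 5 min at 30 °C with compound in DMSO (≤0.1% final), 25 mM Tris pH 7.4, 1 μM indomethacin, 100 μM glutathione; reaction started with 6 μM [14C]arachidonic acid and quenched with citric acid/NDGA after 3 min. 12-HETE isolated by TLC and counted by scintillation; % inhibition, duplicate.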

[3] = test system: 5-lipoxygenase (Cavia porcellus); experiment: In vitro inhibitory activity against polymorphonuclear leukocyte 5-lipoxygenase using guinea pig supernatant at 10 uM
[4] = biological target: T3, Polyunsaturated fatty acid 5-lipoxygenase (Homo sapiens) (UniProt P09917); experiment: In vitro inhibitory activity against polymorphonuclear leukocyte 5-lipoxygenase in human cell at 10 uM
T3 sequence (whole entry): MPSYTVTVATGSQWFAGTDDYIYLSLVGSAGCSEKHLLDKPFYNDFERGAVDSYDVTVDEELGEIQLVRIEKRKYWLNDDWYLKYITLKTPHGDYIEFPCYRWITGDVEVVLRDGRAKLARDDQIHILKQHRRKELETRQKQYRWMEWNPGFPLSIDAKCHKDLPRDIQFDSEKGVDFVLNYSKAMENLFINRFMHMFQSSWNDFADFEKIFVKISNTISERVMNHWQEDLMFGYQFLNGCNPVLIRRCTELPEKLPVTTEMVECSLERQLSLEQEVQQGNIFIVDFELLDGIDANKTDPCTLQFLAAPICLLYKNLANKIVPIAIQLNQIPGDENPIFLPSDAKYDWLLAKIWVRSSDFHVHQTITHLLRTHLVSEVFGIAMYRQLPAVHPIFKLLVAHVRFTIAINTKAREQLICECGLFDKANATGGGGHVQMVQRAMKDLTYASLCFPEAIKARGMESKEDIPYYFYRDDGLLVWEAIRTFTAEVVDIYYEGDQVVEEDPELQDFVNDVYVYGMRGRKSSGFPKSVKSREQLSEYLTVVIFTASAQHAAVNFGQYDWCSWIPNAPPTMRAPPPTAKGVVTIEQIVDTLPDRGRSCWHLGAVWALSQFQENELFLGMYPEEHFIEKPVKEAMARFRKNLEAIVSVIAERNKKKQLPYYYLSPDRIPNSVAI
How it was run: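 Human PMNs from venous blood of a healthy volunteer (EDTA) were purified by dextran sedimentation, a Percoll gradient and NH4Cl red-cell lysis (>90% pure). They were held in Ca/Mg PBS with 1 mg/mL glucose and 1 μM indomethacin, then challenged with A23187 (0.8 μM) and [14C]arachidonic acid (4 μM) for 3 min. 5-HETE was measured by TLC and scintillation counting.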

Mus musculus [5] = experiment: In vivo inhibitory activity against mouse ear inflammation when administered a compound dose (1 mg/ear); assay type: functional
How it was run: (§2)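 Compound or ethanol vehicle applied topically to one ear of male DBA/2J mice 60 min before arachidonic acid (2 mg/ear). […] Groups of 5 mice.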

[6] = biological target: T4, Cysteinyl leukotriene receptor 1 (Cavia porcellus, UniProt Q2NNR5); experiment: Activity to bind against [3H]LTD4 radioligand in guinea pig
T4 sequence (Q2NNR5 whole entry): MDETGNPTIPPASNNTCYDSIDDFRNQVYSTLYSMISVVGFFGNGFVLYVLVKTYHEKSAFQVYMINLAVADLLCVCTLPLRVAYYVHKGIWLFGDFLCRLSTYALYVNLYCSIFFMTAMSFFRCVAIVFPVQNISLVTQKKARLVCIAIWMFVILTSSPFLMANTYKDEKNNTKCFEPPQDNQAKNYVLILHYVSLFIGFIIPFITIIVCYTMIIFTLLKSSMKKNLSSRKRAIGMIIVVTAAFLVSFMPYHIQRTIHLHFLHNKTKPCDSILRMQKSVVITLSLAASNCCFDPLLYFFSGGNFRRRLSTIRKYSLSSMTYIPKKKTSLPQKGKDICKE

[7] = biological target: T5, Polyunsaturated fatty acid 5-lipoxygenase (Homo sapiens, UniProt P09917); experiment: In vitro inhibition of polymorphonuclear leukocyte derived human 5-lipoxygenase
T5 sequence (P09917 whole entry): T3 sequence (whole entry)
How it was run: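 PMNs from venous blood of healthy volunteers, isolated by dextran sedimentation and Percoll gradient (>90% pure) and held in Ca/Mg PBS with 1 mg/mL glucose and 1 μM indomethacin. Challenged with calcium ionophore and [14C]arachidonic acid for 3 min. 5-HETE measured by TLC and scintillation counting; IC50 read graphically.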

[8] = biological target: T6, Polyunsaturated fatty acid 5-lipoxygenase (Rattus norvegicus, UniProt P12527); experiment: In vitro inhibition of rat polymorphonuclear leukocyte 5-lipoxygenase
T6 sequence (P12527 whole entry): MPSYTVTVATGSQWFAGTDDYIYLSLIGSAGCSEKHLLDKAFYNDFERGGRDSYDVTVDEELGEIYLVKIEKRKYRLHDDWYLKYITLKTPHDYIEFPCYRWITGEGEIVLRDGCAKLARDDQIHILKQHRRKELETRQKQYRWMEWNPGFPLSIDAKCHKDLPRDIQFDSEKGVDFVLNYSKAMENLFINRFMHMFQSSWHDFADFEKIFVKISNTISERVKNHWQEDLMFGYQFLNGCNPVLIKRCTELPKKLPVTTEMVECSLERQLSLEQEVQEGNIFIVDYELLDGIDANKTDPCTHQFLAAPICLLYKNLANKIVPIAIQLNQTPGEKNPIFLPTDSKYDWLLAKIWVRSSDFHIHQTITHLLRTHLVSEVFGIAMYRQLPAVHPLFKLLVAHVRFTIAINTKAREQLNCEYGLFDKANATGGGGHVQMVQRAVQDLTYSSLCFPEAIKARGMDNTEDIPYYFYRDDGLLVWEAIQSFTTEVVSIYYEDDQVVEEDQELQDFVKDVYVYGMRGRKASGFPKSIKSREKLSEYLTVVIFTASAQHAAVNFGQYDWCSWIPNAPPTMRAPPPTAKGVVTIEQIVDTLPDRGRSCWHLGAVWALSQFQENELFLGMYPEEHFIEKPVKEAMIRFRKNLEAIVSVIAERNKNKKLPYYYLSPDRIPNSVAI
How it was run: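 Intact glycogen-elicited peritoneal PMNs pooled from 4–5 Sprague-Dawley rats (250 g), preincubated 5 min at 30 °C with compound in DMSO (≤0.1% final) plus 1 μM indomethacin. Challenge with [14C]arachidonic acid (4 μM) and A23187 (0.8 μM) for 3 min. Extraction, TLC, 5-HETE by scintillation counting.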

[9] = biological target: T1, Cyclooxygenase (Rattus norvegicus); experiment: In vitro inhibitory activity against rat polymorphonuclear leukocyte Prostaglandin G/H synthase; assay type: protein assay; conditions: concentration not given here
How it was run: (§3)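 Glycogen-elicited peritoneal PMNs from Sprague-Dawley rats were homogenized at 0 °C in 0.1 M Tris-HCl pH 8.2 with 10 μM NDGA. Compound (DMSO ≤0.1%) was preincubated 5 min at 37 °C, then 8 μM [14C]arachidonic acid with 4 mM glutathione and epinephrine was added for 10 min. TxB2 and PGF2α were measured by TLC and scintillation counting.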

Cavia porcellus [10] = experiment: In vivo inhibitory activity against guinea pig systemic anaphylaxis when administered a compound dose (60 mg/kg) perorally; assay type: functional; conditions: po
How it was run: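 Male Hartley guinea pigs sensitised ip with ovalbumin (2.7 mg/kg) plus LPS adjuvant, then challenged 2 weeks later with 1% ovalbumin aerosol for 30 s. Pretreated with pyrilamine, indomethacin and propranolol 20 min before challenge. Compound given in PEG 400 1 h before challenge.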

Cyclooxygenase [11] = biological target: T7, Cyclooxygenase (Rattus norvegicus, UniProt P35355+Q63921); experiment: In vitro inhibitory activity against rat polymorphonuclear leukocyte cyclooxygenase; assay type: protein assay; how it was run: as §3
T7 sequence (P35355 whole entry): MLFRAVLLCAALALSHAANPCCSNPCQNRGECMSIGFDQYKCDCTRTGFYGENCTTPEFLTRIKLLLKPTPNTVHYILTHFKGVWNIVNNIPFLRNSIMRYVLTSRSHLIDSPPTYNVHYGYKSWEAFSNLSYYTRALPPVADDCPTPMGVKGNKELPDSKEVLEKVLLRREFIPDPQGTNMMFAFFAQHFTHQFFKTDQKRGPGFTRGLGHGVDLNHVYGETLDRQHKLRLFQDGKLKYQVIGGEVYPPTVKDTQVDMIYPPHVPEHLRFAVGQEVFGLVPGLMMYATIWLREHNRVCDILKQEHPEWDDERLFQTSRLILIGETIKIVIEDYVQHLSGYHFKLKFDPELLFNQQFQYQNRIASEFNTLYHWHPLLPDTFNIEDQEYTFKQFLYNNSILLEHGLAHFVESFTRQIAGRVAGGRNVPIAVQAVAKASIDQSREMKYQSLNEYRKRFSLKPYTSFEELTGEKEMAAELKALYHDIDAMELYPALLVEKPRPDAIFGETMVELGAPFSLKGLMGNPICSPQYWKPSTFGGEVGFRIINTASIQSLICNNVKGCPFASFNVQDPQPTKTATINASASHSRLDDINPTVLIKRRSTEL
T7 sequence (Q63921 whole entry): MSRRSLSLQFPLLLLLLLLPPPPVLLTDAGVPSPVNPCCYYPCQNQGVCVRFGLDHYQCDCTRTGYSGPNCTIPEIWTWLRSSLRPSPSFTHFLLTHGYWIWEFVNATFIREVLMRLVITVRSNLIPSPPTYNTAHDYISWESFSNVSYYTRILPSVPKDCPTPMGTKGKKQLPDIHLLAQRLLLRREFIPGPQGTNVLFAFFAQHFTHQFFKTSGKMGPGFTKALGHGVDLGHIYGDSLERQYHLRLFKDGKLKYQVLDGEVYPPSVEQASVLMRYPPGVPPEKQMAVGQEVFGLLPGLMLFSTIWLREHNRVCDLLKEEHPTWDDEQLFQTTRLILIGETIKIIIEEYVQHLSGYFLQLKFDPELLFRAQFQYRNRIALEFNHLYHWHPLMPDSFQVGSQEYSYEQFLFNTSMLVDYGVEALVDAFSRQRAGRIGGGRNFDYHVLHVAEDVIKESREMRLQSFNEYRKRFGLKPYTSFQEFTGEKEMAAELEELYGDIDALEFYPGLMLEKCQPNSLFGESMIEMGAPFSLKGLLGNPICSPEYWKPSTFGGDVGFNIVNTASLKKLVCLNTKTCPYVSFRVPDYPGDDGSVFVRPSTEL

Cavia porcellus [12] = species: Cavia porcellus; experiment: Inhibitory activity against Leukotriene-D4 induced contractions; assay type: functional
Cavia porcellus [13] = species: Cavia porcellus; experiment: Inhibitory activity against Leukotriene C4 induced contractions; assay type: functional
Cyclooxygenase [14] = biological target: T7, Cyclooxygenase; experiment: In vitro inhibitory activity against polymorphonuclear leukocyte cyclooxygenase; assay type: protein assay; how it was run: as §3
Mus musculus [15] = experiment: In vivo inhibition of mouse ear inflammation; assay type: functional; design: concentration or dose not given beside the values; how it was run: as §2
[16] = biological target: T1, Cyclooxygenase (Rattus norvegicus); experiment: In vitro inhibitory activity against rat polymorphonuclear leukocyte Prostaglandin G/H synthase at 10 uM; assay type: protein assay; how it was run: as §1
[17] = biological target: T1, Cyclooxygenase (Rattus norvegicus); experiment: In vitro inhibitory activity against rat polymorphonuclear leukocyte Prostaglandin G/H synthase at 100 uM; assay type: protein assay; how it was run: as §3
[18] = test system: 5-lipoxygenase (Cavia porcellus); experiment: Inhibitory activity against polymorphonuclear leukocyte 5-lipoxygenase using guinea pig supernatant at 10 uM

O=C(Cc1ccc(OCc2ccccc2)cc1)N(Cc1ccccc1)OCc1ccccc1
inhibition [1]: 24% | inhibition [2]: < 10% | inhibition [3]: < 10% | inhibition [4]: 22%

CN(O)C(=O)Cc1ccc(OCc2ccc3ccccc3n2)cc1
Inhibition (Mus musculus [5]): 48% | Ki [6]: 1 µM | IC50 [7]: 1 µM | IC50 [8]: 0.35 µM | inhibition [9]: < 10% | inhibition in vivo at 60 mg/kg (Cavia porcellus [10]): 94%

CN(O)C(=O)Cc1ccc(OCc2ccccc2)cc1
IC50 (Cyclooxygenase [11]): 9 µM | Ki [6]: > 100 µM | IC50 (Cavia porcellus [12]): 5 µM | IC50 (Cavia porcellus [13]): 4.2 µM | IC50 (Cyclooxygenase [14]): < 10 µM | inhibition in vivo at 60 mg/kg (Cavia porcellus [10]): 83% | Inhibition (Mus musculus [15]): 65%

CC(c1ccccc1)N(O)C(=O)Cc1ccc(OCc2ccccc2)cc1 (stereo not drawn)
inhibition [16]: 38% | Inhibition (Mus musculus [15]): 47%

O=C(CCCc1ccccc1)NCCc1ccccc1
inhibition [2]: < 10% | inhibition [17]: < 10% | inhibition [4]: < 10% | inhibition [18]: 12%
